Data taken from ChEMBL document CHEMBL1149451, “Design, synthesis, and biological evaluation of 3,4-diarylmaleimides as angiogenesis inhibitors” (J Med Chem, 2006).
Active and inactive are the calls of the source. The calls are words filed in the database; no cut-off is given here.

How the values were obtained:
[1] = target: T1, Protein kinase C epsilon type (Mus musculus) (UniProt P16054); assay: Inhibition of mouse PKC epsilon expressed in Sf9 cells at 100 uM; settings: values are per cent of control
T1 sequence (whole entry): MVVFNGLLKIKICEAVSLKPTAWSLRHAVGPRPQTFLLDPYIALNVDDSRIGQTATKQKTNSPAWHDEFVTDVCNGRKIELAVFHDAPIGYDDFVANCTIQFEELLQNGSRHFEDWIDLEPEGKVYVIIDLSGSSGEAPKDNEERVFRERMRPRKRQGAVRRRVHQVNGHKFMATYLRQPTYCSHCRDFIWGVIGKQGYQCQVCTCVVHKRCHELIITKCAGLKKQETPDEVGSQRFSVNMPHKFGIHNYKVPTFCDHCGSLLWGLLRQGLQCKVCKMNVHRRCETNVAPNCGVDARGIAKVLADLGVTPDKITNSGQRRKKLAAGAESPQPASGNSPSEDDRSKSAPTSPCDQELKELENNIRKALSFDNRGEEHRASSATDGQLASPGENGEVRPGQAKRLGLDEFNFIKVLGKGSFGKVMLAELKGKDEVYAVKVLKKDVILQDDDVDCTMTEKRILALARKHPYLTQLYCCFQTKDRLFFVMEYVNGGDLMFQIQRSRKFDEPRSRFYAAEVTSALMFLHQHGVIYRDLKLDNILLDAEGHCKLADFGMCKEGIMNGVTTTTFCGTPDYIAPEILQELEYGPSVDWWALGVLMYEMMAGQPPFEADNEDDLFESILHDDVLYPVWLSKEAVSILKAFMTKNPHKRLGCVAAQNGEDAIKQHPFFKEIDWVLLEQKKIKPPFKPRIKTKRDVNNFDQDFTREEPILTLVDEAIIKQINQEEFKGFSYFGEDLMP

[2] = species on record: Gallus gallus; assay: Inhibition of vessel growth in chick embryo assay at 10 ug after 24 h; format: functional
Summary of the method: (§1)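 Chick embryo assay. White leghorn eggs incubated at 37.5 °C; window opened at 70 h after removing albumen. At 75 h, compound in DMSO stock was mixed into 2% agarose and given as 10 µL pellets, 15 per experiment, on the area vasculosa.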

[3] = target: Tubulin (Sus scrofa) (UniProt P02554+P02550); assay: Inhibition of tubulin polymerization in porcine brain upto 10 uM
Tubulin (Sus scrofa), sequence (P02550 whole entry, looked up): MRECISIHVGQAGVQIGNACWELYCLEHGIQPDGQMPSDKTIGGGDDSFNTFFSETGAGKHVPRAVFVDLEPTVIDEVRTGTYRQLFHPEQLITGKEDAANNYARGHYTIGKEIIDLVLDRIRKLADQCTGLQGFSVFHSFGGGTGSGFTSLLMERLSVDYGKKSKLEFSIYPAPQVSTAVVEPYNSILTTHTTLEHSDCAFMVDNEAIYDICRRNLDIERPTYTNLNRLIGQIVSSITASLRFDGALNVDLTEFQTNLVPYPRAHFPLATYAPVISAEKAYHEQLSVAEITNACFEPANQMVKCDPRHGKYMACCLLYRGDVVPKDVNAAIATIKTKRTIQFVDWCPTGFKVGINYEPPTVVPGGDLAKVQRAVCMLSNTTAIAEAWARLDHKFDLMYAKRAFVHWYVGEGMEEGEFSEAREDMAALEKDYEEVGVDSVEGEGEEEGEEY
Tubulin (Sus scrofa), sequence (P02554 whole entry, looked up): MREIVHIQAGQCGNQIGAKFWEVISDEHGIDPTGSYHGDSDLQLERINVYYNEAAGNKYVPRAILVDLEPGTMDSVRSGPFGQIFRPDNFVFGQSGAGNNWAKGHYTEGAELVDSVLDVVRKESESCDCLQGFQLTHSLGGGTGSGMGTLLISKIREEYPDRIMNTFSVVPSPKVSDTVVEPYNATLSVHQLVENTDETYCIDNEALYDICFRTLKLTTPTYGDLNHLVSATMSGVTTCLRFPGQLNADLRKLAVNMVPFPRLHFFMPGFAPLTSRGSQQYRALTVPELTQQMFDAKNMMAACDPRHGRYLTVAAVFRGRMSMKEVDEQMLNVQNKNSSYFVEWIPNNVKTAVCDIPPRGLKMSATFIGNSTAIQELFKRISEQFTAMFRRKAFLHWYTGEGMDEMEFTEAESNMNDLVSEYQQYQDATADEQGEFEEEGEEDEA
Summary of the method: (§2)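 Microtubule protein isolated from porcine brain, 1 mg/mL, polymerized 20 min at 37 °C in PIPES buffer with 10 mM GTP, pH 6.8. Turbidity followed at 360 nm; assembly compared with an effector-free control.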

[4] = target: Receptor tyrosine-protein kinase erbB-2 (Homo sapiens) (UniProt P04626); assay: Inhibition of human ERBB2 expressed in Sf9 cells at 10 uM; values are per cent of control
Receptor tyrosine-protein kinase erbB-2 (Homo sapiens), sequence (P04626 whole entry): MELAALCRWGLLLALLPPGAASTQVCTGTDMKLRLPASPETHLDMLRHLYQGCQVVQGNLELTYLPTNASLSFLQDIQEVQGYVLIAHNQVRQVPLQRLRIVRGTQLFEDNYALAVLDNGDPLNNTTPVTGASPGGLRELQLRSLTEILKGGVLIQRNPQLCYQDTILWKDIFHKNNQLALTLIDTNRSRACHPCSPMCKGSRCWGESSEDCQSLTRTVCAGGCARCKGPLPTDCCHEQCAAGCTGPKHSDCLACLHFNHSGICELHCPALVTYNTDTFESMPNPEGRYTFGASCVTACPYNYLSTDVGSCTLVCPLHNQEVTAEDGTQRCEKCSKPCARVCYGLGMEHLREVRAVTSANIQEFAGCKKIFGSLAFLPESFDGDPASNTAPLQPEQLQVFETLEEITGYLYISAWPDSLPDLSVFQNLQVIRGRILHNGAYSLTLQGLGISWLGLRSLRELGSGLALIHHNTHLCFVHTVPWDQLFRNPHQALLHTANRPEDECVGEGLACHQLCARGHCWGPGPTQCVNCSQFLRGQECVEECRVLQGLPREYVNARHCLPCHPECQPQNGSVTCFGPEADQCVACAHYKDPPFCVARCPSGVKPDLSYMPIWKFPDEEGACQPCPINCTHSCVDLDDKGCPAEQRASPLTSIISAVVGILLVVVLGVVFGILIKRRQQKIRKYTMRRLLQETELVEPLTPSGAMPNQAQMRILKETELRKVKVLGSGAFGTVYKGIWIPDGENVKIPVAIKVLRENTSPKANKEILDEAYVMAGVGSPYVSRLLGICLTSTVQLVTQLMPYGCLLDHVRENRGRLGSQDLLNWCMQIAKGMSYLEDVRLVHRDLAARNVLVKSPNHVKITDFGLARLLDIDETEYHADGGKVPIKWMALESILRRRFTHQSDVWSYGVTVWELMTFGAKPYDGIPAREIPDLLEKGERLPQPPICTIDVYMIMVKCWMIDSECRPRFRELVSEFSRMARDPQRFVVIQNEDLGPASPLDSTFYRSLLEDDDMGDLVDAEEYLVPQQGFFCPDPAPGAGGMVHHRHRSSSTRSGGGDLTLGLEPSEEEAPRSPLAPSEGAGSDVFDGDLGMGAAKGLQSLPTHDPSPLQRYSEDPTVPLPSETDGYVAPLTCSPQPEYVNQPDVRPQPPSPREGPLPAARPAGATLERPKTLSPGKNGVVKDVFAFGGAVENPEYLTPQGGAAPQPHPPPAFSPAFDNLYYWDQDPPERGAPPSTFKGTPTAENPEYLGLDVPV

[5] = target: Receptor tyrosine-protein kinase erbB-2 (Homo sapiens) (UniProt P04626); assay: Inhibition of human ERBB2 expressed in Sf9 cells at 100 uM; values are per cent of control
[6] = target: T2, Protein kinase C iota type (Homo sapiens) (UniProt P41743); assay: Inhibition of human PKC iota expressed in Sf9 cells at 10 uM; values are per cent of control
T2 sequence (whole entry): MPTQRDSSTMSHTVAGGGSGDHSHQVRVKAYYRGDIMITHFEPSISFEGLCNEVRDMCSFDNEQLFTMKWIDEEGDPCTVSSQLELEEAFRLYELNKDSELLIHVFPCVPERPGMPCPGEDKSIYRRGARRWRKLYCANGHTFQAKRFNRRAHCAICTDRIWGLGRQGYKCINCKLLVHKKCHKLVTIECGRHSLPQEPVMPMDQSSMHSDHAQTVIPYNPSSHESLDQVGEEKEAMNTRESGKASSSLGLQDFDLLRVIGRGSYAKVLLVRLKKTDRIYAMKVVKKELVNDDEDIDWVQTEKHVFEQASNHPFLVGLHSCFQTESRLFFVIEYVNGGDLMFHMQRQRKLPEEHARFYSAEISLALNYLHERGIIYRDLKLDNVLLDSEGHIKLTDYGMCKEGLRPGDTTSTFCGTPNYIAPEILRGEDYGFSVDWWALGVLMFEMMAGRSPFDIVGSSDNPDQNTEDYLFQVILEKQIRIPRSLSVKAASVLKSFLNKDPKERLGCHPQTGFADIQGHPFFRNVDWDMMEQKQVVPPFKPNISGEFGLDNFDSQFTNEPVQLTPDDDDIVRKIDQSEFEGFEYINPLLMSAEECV

[7] = target: Cyclin-dependent kinase 2/cyclin E (Homo sapiens) (UniProt P24864+P24941+O96020); assay: Inhibition of human CDK2/cycE expressed in Sf9 cells at 100 uM; values are per cent of control
[8] = species on record: Gallus gallus; assay: Inhibition of vessel growth in chick embryo assay at 50 ug after 24 h; format: functional; summary of the method: as §1
[9] = target: Tubulin (Sus scrofa, UniProt P02554+P02550); assay: Inhibition of tubulin polymerization in porcine brain; summary of the method: as §2
[10] = target: Vascular endothelial growth factor receptor 2 (Homo sapiens, UniProt P35968); assay: Inhibition of human VEGFR2
Vascular endothelial growth factor receptor 2, sequence (P35968 whole entry): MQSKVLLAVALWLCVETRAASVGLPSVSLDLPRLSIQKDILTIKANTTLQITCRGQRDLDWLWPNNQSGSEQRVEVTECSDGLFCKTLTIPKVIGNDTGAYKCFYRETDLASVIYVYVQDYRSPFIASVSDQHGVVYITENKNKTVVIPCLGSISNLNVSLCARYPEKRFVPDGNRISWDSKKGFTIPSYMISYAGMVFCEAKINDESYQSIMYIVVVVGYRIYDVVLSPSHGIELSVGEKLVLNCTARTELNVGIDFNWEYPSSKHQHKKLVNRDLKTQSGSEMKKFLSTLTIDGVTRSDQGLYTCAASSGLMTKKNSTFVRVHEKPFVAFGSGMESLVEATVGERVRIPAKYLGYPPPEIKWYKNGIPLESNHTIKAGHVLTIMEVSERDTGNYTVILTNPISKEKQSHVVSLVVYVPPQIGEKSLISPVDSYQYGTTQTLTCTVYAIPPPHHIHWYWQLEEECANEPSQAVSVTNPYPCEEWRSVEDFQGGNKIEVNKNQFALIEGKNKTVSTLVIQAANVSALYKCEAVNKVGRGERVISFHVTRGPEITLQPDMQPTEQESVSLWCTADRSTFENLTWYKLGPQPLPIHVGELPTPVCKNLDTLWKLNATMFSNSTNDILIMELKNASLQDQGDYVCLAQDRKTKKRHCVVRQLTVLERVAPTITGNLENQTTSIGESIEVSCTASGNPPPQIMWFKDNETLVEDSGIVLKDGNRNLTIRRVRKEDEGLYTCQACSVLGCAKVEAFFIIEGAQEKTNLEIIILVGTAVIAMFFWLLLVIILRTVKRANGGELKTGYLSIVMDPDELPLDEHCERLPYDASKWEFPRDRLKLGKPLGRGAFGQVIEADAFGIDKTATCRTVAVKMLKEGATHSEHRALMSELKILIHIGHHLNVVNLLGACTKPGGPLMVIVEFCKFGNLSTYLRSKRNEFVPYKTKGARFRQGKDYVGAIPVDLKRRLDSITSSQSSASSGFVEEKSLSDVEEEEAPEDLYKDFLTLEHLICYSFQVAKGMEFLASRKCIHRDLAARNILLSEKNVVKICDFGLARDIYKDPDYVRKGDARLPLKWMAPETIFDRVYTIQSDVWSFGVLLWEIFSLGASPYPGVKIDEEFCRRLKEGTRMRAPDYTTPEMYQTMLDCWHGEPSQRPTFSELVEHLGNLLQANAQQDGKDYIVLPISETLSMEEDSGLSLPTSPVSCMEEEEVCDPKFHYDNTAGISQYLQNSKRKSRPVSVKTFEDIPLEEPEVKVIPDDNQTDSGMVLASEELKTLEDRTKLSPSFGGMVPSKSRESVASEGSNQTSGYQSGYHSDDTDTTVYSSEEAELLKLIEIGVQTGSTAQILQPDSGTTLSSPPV

[11] = species on record: Gallus gallus; assay: Inhibition of vessel growth in chick embryo assay at 20 ug after 24 h; format: functional; summary of the method: as §1

Structure (SMILES) | residual activity [1] [%] | Inhibition [2] [%] | inhibition [3] | residual activity [4] [%] | residual activity [5] [%] | residual activity [6] [%] | residual activity [7] [%] | Inhibition [8] [%] | IC50 [9] [nM] | IC50 [10] [nM] | Inhibition [11] [%]
COc1ccc(C2=C(c3ccc(OC)cc3)C(=O)NC2=O)cc1 | 82 | 47.4 | inactive | 88 | 86 | 95 | 103 | – | – | – | –
COc1ccc(C2=C(c3ccccc3)C(=O)NC2=O)cc1 | 94 | – | inactive | 85 | 97 | 102 | 95 | 16.4 | – | – | –
COc1ccc(C2=C(c3ccccc3)C(=O)NC2=O)cc1OC | 83 | – | inactive | 87 | 79 | 94 | 82 | 2.8 | – | – | –
COc1cc(C2=C(c3ccccc3)C(=O)NC2=O)cc(OC)c1OC | 91 | – | inactive | 92 | 78 | 99 | 88 | 32.2 | – | – | –
COc1ccc(C2=C(c3cc(OC)c(OC)c(OC)c3)C(=O)NC2=O)cc1O | 95 | 76.9 | – | 99 | 85 | 103 | 84 | – | 7600 | – | –
COc1ccc(C2=C(c3cc(OC)c(OC)c(OC)c3)C(=O)NC2=O)cc1 | 68 | 27.3 | inactive | 78 | 80 | 97 | 89 | – | – | – | –
O=C1NC(=O)C(c2ccccc2)=C1c1ccccc1 | 98 | – | inactive | 100 | 94 | 97 | 93 | 11.3 | – | – | –
COc1cc(C2=C(c3cc[nH]c3)C(=O)NC2=O)cc(OC)c1OC | 61 | – | inactive | 91 | 93 | 92 | 71 | – | – | 2500 | 47.2
